Assay results taken from ChEMBL document CHEMBL4368887, “Synthesis and X-ray study of dispiro 8-nitroquinolone analogues and their cytotoxic properties against human cervical cancer HeLa cells” (Medchemcomm, 2019).
Activity calls are given as the source filed them. The calls are words filed in the database; no cut-off is given here.

Columns and labels:
HeLa [1] = assay: Cytotoxicity against human HeLa cells after 72 hrs by MTT assay; type: functional, cell-based
Summary of the method: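 HeLa cells in DMEM with 4 mM L-glutamine, penicillin, streptomycin and 10% FBS. Seeded at 4000 cells/well, settled 24 h, then given serially diluted compound for 72 h at 37°C in 5% CO2. MTT in IMDM for 4 h, acidified ethanol lysis 15 min, A570 with 690 nm background. IC50 is 50% absorbance of untreated wells; three experiments in triplicate.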

HeLa [2] = assay: Induction of morphological changes in human HeLa cells assessed as swollen cells at IC50 after 24 hrs by phase contrast microscopic analysis; type: functional, cell-based
Summary of the method: (§1)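 HeLa cells in DMEM with 10% FBS at 37°C, 5% CO2. […] Morphology compared with untreated cells under phase contrast microscope.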

HeLa [3] = assay: Induction of morphological changes in human HeLa cells assessed as detached cells at IC50 after 24 hrs by phase contrast microscopic analysis; type: functional, cell-based; summary of the method: as §1
HeLa [4] = assay: Induction of morphological changes in human HeLa cells assessed as disintegrated membrane at IC50 after 24 hrs by phase contrast microscopic analysis; type: functional, cell-based; summary of the method: as §1
HeLa [5] = assay: Induction of morphological changes in human HeLa cells assessed as rounded cells at IC50 after 24 hrs by phase contrast microscopic analysis; type: functional, cell-based; summary of the method: as §1
HeLa [6] = assay: Induction of morphological changes in human HeLa cells assessed as cell shrinkage at IC50 after 24 hrs by phase contrast microscopic analysis; type: functional, cell-based; summary of the method: as §1
[7] = Induction of hemolysis in human erythrocytes at IC50 by standard optical density assay relative to control; type: cell-based, Erythrocyte; settings: read-out: Activity
Summary of the method: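 Donor blood diluted in saline; RBCs spun down at 3000 rpm for 10 min and washed three times. Mixed with compound at a range of concentrations and incubated at 37°C in 5% CO2. Spun at 3000 rpm for 5 min, supernatant OD read at 570 nm. Hemolysis % calculated against saline (0%) and distilled water (100%) controls.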

HeLa [8] = assay: Induction of ROS generation in human HeLa cells at IC50 after 3 hrs by DCFH-DA dye-based flow cytometric analysis; type: functional, cell-based
Summary of the method: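 Harvested, washed twice in PBS, then 5 µM DCFH-DA (final) in DMEM for 10 min at 37°C. Flow cytometry at ex 485 / em 530 nm on 20000 cells per sample. Output is % of cells with DCF green fluorescence.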

HeLa [9] = assay: Induction of apoptosis in human HeLa cells assessed as cytoplasmic shrinkage at IC50 by DAPI staining-based fluorescence microscopic analysis; type: functional, cell-based
Summary of the method: (§2)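 Cells at 1×10^5 per coverslip exposed at IC50 concentration. Fixed in methanol:acetic acid 3:1 v/v, stained with DAPI 5 µg/mL for 20 min. Nuclear morphology viewed by fluorescence microscopy with a […].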

HeLa [10] = assay: Induction of apoptosis in human HeLa cells assessed as nuclear shrinkage at IC50 by DAPI staining-based fluorescence microscopic analysis; type: functional, cell-based; summary of the method: as §2
HeLa [11] = assay: Induction of apoptosis in human HeLa cells assessed as chromatin condensation at IC50 by DAPI staining-based fluorescence microscopic analysis; type: functional, cell-based; summary of the method: as §2
HeLa [12] = assay: Induction of apoptosis in human HeLa cells assessed as apoptotic body formation at IC50 by DAPI staining-based fluorescence microscopic analysis; type: functional, cell-based; summary of the method: as §2
HeLa [13] = assay: Induction of apoptosis in human HeLa cells at IC50 after 48 hrs by Annexin V-FITC/propidium iodide staining based flow cytometric analysis (reference value: 100%); type: functional
HeLa [14] = assay: Induction of apoptosis in human HeLa cells assessed as increase in caspase3 levels at IC50 after 24 hrs by Western blot analysis; type: functional, cell-based
Summary of the method: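 Extracts of treated cells quantified by Bradford assay. 50 μg protein run on 12% SDS-PAGE and transferred to nitrocellulose. Blocked in 5% skim milk in PBS for 1 h at room temperature, primary antibody overnight, goat anti-mouse 1:2000. Three independent experiments in triplicate.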

HeLa [15] = assay: Induction of apoptosis in human HeLa cells assessed as viable cells level at IC50 after 48 hrs by Annexin V-FITC/propidium iodide staining based flow cytometric analysis (reference value: 77.09%); type: functional
HeLa [16] = assay: Induction of apoptosis in human HeLa cells assessed as early apoptotic cells level at IC50 after 48 hrs by Annexin V-FITC/propidium iodide staining based flow cytometric analysis (reference value: 0%); type: functional
HeLa [17] = assay: Induction of apoptosis in human HeLa cells assessed as late apoptotic cells level at IC50 after 48 hrs by Annexin V-FITC/propidium iodide staining based flow cytometric analysis (reference value: %); type: functional
HeLa [18] = assay: Induction of apoptosis in human HeLa cells assessed as necrotic cells level at IC50 after 48 hrs by Annexin V-FITC/propidium iodide staining based flow cytometric analysis (reference value: %); type: functional

Compound	Activity (HeLa [1])	IC50 (HeLa [1]) [µM]	Activity (HeLa [2])	Activity (HeLa [3])	Activity (HeLa [4])	Activity (HeLa [5])	Activity (HeLa [6])	hemolysis [7] [%]	Activity (HeLa [8])	Activity (HeLa [9])	Activity (HeLa [10])	Activity (HeLa [11])	Activity (HeLa [12])	Activity (HeLa [13]) [%]	Activity (HeLa [14])	Activity (HeLa [15]) [%]	Activity (HeLa [16]) [%]	Activity (HeLa [17]) [%]	Activity (HeLa [18]) [%]
COc1cccc2c1C(=O)c1c(O)c3c(c(O)c1C2=O)C[C@@](O)(C(=O)CO)C[C@@H]3O[C@H]1C[C@H](N)[C@H](O)[C@H](C)O1 [DOXORUBICIN]	Dose-dependent effect	14	–	–	–	–	–	–	–	–	–	–	–	–	–	–	–	–	–
COc1ccc([C@@H]2[C@@H](c3ccccc3)N[C@]3(C(=O)Nc4ccc(F)cc43)[C@]23CNc2c(cccc2[N+](=O)[O-])C3=O)cc1	Dose-dependent effect	24	–	–	–	–	–	–	–	–	–	–	–	–	–	–	–	–	–
O=C1c2cccc([N+](=O)[O-])c2NC[C@@]12[C@H](c1ccc(Br)cc1)[C@@H](c1ccccc1)N[C@]21C(=O)Nc2ccc(Br)cc21	Dose-dependent effect	25	–	–	–	–	–	–	–	–	–	–	–	–	–	–	–	–	–
O=C1c2cccc([N+](=O)[O-])c2NC[C@@]12[C@H](c1ccc(F)cc1)[C@@H](c1ccccc1)N[C@]21C(=O)Nc2ccc(Cl)cc21	Dose-dependent effect	27	–	–	–	–	–	–	–	–	–	–	–	–	–	–	–	–	–
O=C1c2cccc([N+](=O)[O-])c2NC[C@@]12[C@H](c1ccc(Cl)cc1)[C@@H](c1ccccc1)N[C@]21C(=O)Nc2ccc(Cl)cc21	Dose-dependent effect	18	Active	Active	Active	Active	Active	< 7	Active	Active	Active	Active	Active	–	–	–	–	–	–
O=C1c2cccc([N+](=O)[O-])c2NC[C@@]12[C@H](c1ccc(Br)cc1)[C@@H](c1ccccc1)N[C@]21C(=O)Nc2ccc(Cl)cc21	Dose-dependent effect	21	Active	Active	Active	Active	Active	< 7	Active	Active	Active	Active	Active	–	–	–	–	–	–
O=C1c2cccc([N+](=O)[O-])c2NC[C@@]12[C@H](c1ccc(Cl)cc1)[C@@H](c1ccccc1)N[C@]21C(=O)Nc2ccc(F)cc21	Dose-dependent effect	25	–	–	–	–	–	–	–	–	–	–	–	–	–	–	–	–	–
O=C1c2cccc([N+](=O)[O-])c2NC[C@@]12[C@H](c1ccc(F)cc1)[C@@H](c1ccccc1)N[C@]21C(=O)Nc2ccc(F)cc21	Dose-dependent effect	20	–	–	–	–	–	–	–	–	–	–	–	–	–	–	–	–	–
O=C1c2cccc([N+](=O)[O-])c2NC[C@@]12[C@H](c1ccc(Br)cc1)[C@@H](c1ccccc1)N[C@]21C(=O)Nc2ccc(F)cc21	Dose-dependent effect	26	–	–	–	–	–	–	–	–	–	–	–	–	–	–	–	–	–
COc1ccc([C@@H]2[C@@H](c3ccccc3)N[C@]3(C(=O)Nc4ccc(Br)cc43)[C@]23CNc2c(cccc2[N+](=O)[O-])C3=O)cc1	Dose-dependent effect	19	Active	Active	Active	Active	Active	< 7	Active	Active	Active	Active	Active	–	–	–	–	–	–
O=C1c2cccc([N+](=O)[O-])c2NC[C@@]12[C@H](c1ccc(Cl)cc1)[C@@H](c1ccccc1)N[C@]21C(=O)Nc2ccc(Br)cc21	Dose-dependent effect	23	Active	Active	Active	Active	Active	< 7	Active	Active	Active	Active	Active	–	–	–	–	–	–
O=C1c2cccc([N+](=O)[O-])c2NC[C@@]12[C@H](c1ccc(F)cc1)[C@@H](c1ccccc1)N[C@]21C(=O)Nc2ccc(Br)cc21	Dose-dependent effect	26	–	–	–	–	–	–	–	–	–	–	–	–	–	–	–	–	–
COc1ccc([C@@H]2[C@@H](c3ccccc3)N[C@]3(C(=O)Nc4ccc(Cl)cc43)[C@]23CNc2c(cccc2[N+](=O)[O-])C3=O)cc1	Dose-dependent effect	16	Active	Active	Active	Active	Active	< 7	Active	Active	Active	Active	Active	95.68	Active	2.44	85.33	1.42	0
